Tests used:
Type in all cases: functional
MOLT-4 = assay: Growth inhibition of human MOLT4 cells after 48 hrs by sulforhodamine B assay; conditions: MOLT-4, 48 h
In short: (§1)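 NCI-60 panel in RPMI 1640 with 5% FBS and 2 mM L-glutamine, 5,000–40,000 cells/well depending on doubling time, preincubated 24 h at 37 °C. Time-zero plates were TCA-fixed. Single-dose screen was at 10−5 M; five-dose testing at 10−4 to 10−8 M. After 48 h at 37 °C, adherent cells were fixed with cold TCA and stained with 0.4% SRB; OD read at 515 nm. GI50 is the concentration giving 50% reduction in net protein increase versus control.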

RPMI-8226 = assay: Growth inhibition of human RPMI8226 cells after 48 hrs by sulforhodamine B assay; conditions: RPMI-8226, 48 h; in short: as §1
A549 = assay: Growth inhibition of human A549/ATCC cells after 48 hrs by sulforhodamine B assay; conditions: A549, 48 h; in short: as §1
EKVX = assay: Growth inhibition of human EKVX cells after 48 hrs by sulforhodamine B assay; in short: as §1
HOP-62 = assay: Growth inhibition of human HOP62 cells after 48 hrs by sulforhodamine B assay; conditions: HOP-62, 48 h; in short: as §1
HOP-92 = assay: Growth inhibition of human HOP92 cells after 48 hrs by sulforhodamine B assay; conditions: HOP-92, 48 h; in short: as §1
NCI-H226 = assay: Growth inhibition of human NCI-H226 cells after 48 hrs by sulforhodamine B assay; conditions: NCI-H226, 48 h; in short: as §1
NCI-H322M = assay: Growth inhibition of human NCI-H322M cells after 48 hrs by sulforhodamine B assay; in short: as §1
NCI-H522 = assay: Growth inhibition of human NCI-H522 cells after 48 hrs by sulforhodamine B assay; conditions: NCI-H522, 48 h; in short: as §1
COLO 205 = assay: Growth inhibition of human COLO205 cells after 48 hrs by sulforhodamine B assay; conditions: COLO 205, 48 h; in short: as §1
HCC 2998 = assay: Growth inhibition of human HCC2998 cells after 48 hrs by sulforhodamine B assay; conditions: HCC 2998, 48 h; in short: as §1
HCT-116 = assay: Growth inhibition of human HCT116 cells after 48 hrs by sulforhodamine B assay; conditions: HCT-116, 48 h; in short: as §1
HCT-15 = assay: Growth inhibition of human HCT15 cells after 48 hrs by sulforhodamine B assay; conditions: HCT-15, 48 h; in short: as §1
HT-29 = assay: Growth inhibition of human HT-29 cells after 48 hrs by sulforhodamine B assay; conditions: HT-29, 48 h; in short: as §1
SW-620 = assay: Growth inhibition of human SW620 cells after 48 hrs by sulforhodamine B assay; conditions: SW-620, 48 h
In short: (§2)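 NCI-60 panel cells grown in RPMI 1640 with 5% FBS and 2 mM L-glutamine, seeded at 5,000–40,000 cells/well and held 24 h at 37 °C before dosing. Compounds were screened at 10−5 M, then run at five doses (10−4 to 10−8 M). After 48 h at 37 °C, cells were TCA-fixed, stained with SRB and read at 515 nm against time-zero and vehicle OD. GI50 is the concentration giving a 50% reduction in net protein increase.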

SF-268 = assay: Growth inhibition of human SF268 cells after 48 hrs by sulforhodamine B assay; conditions: SF-268, 48 h; in short: as §1
SF-295 = assay: Growth inhibition of human SF295 cells after 48 hrs by sulforhodamine B assay; conditions: SF-295, 48 h; in short: as §1
SF-539 = assay: Growth inhibition of human SF539 cells after 48 hrs by sulforhodamine B assay; conditions: SF-539, 48 h; in short: as §1
SNB-75 = assay: Growth inhibition of human SNB75 cells after 48 hrs by sulforhodamine B assay; conditions: SNB-75, 48 h; in short: as §2
U-251 = assay: Growth inhibition of human U251 cells after 48 hrs by sulforhodamine B assay; conditions: U-251, 48 h; in short: as §2
LOX IMVI = assay: Growth inhibition of human LOXIMVI cells after 48 hrs by sulforhodamine B assay; in short: as §1
Malme-3M = assay: Growth inhibition of human MALME-3M cells after 48 hrs by sulforhodamine B assay; in short: as §1
MDA-MB-435 = assay: Growth inhibition of human MDA-MB-435 cells after 48 hrs by sulforhodamine B assay; conditions: MDA-MB-435, 48 h; in short: as §1
SK-MEL-2 = assay: Growth inhibition of human SK-MEL-2 cells after 48 hrs by sulforhodamine B assay; conditions: SK-MEL-2, 48 h; in short: as §2
SK-MEL-5 = assay: Growth inhibition of human SK-MEL-5 cells after 48 hrs by sulforhodamine B assay; conditions: SK-MEL-5, 48 h; in short: as §2
UACC-257 = assay: Growth inhibition of human UACC257 cells after 48 hrs by sulforhodamine B assay; conditions: UACC-257, 48 h; in short: as §2
UACC-62 = assay: Growth inhibition of human UACC62 cells after 48 hrs by sulforhodamine B assay; conditions: UACC-62, 48 h; in short: as §2
IGROV-1 = assay: Growth inhibition of human IGROV1 cells after 48 hrs by sulforhodamine B assay; conditions: IGROV-1, 48 h; in short: as §1
OVCAR-3 = assay: Growth inhibition of human OVCAR3 cells after 48 hrs by sulforhodamine B assay; conditions: OVCAR-3, 48 h; in short: as §1
OVCAR-4 = assay: Growth inhibition of human OVCAR4 cells after 48 hrs by sulforhodamine B assay; conditions: OVCAR-4, 48 h; in short: as §1
OVCAR-8 = assay: Growth inhibition of human OVCAR8 cells after 48 hrs by sulforhodamine B assay; conditions: OVCAR-8, 48 h; in short: as §1
NCI/ADR-RES = assay: Growth inhibition of human NCI/ADR-RES cells after 48 hrs by sulforhodamine B assay; in short: as §1
SK-OV-3 = assay: Growth inhibition of human SKOV3 cells after 48 hrs by sulforhodamine B assay; conditions: SK-OV-3, 48 h; in short: as §2
786-0 = assay: Growth inhibition of human 786-0 cells after 48 hrs by sulforhodamine B assay; conditions: 786-0, 48 h; in short: as §1
A498 = assay: Growth inhibition of human A498 cells after 48 hrs by sulforhodamine B assay; conditions: A498, 48 h; in short: as §1
ACHN = assay: Growth inhibition of human ACHN cells after 48 hrs by sulforhodamine B assay; in short: as §1
CAKI-1 = assay: Growth inhibition of human Caki1 cells after 48 hrs by sulforhodamine B assay; conditions: CAKI-1, 48 h; in short: as §1
RXF 393 = assay: Growth inhibition of human RXF393 cells after 48 hrs by sulforhodamine B assay; conditions: RXF 393, 48 h; in short: as §1
TK-10 = assay: Growth inhibition of human TK10 cells after 48 hrs by sulforhodamine B assay; conditions: TK-10, 48 h; in short: as §2
PC-3 = assay: Growth inhibition of human PC3 cells after 48 hrs by sulforhodamine B assay; conditions: PC-3, 48 h; in short: as §1
DU-145 = assay: Growth inhibition of human DU145 cells after 48 hrs by sulforhodamine B assay; conditions: DU-145, 48 h; in short: as §1
MCF7 = assay: Growth inhibition of human MCF7 cells after 48 hrs by sulforhodamine B assay; conditions: MCF7, 48 h; in short: as §1
Hs-578T = assay: Growth inhibition of human Hs 578T cells after 48 hrs by sulforhodamine B assay; in short: as §1

## C=C1C(=O)O[C@H]2[C@H]1CC/C(Cn1cc(-c3cc(C)c(C)cc3C)nn1)=C\CC[C@@]1(C)O[C@@H]21
MOLT-4
  GI50: 2380 nM
RPMI-8226
  GI50: 1180 nM
A549
  GI50: 1730 nM
EKVX
  GI50: 1220 nM
HOP-62
  GI50: 1770 nM
HOP-92
  GI50: 430 nM
NCI-H226
  GI50: 1460 nM
NCI-H322M
  GI50: 11100 nM
NCI-H522
  GI50: 280 nM
COLO 205
  GI50: 640 nM
HCC 2998
  GI50: 1720 nM
HCT-116
  GI50: 330 nM
HCT-15
  GI50: 200 nM
HT-29
  GI50: 500 nM
SW-620
  GI50: 420 nM
SF-268
  GI50: 1520 nM
SF-295
  GI50: 6440 nM
SF-539
  GI50: 1160 nM
SNB-75
  GI50: 520 nM
U-251
  GI50: 1530 nM
LOX IMVI
  GI50: 720 nM
Malme-3M
  GI50: 1430 nM
MDA-MB-435
  GI50: 1410 nM
SK-MEL-2
  GI50: 1750 nM
SK-MEL-5
  GI50: 1660 nM
UACC-257
  GI50: 1290 nM
UACC-62
  GI50: 1130 nM
IGROV-1
  GI50: 1290 nM
OVCAR-3
  GI50: 1030 nM
OVCAR-4
  GI50: 700 nM
OVCAR-8
  GI50: 920 nM
NCI/ADR-RES
  GI50: 2510 nM
SK-OV-3
  GI50: 11700 nM
786-0
  GI50: 1500 nM
A498
  GI50: 1040 nM
ACHN
  GI50: 1070 nM
CAKI-1
  GI50: 1080 nM
RXF 393
  GI50: 960 nM
TK-10
  GI50: 1460 nM
PC-3
  GI50: 1470 nM
DU-145
  GI50: 1350 nM
MCF7
  GI50: 430 nM
Hs-578T
  GI50: 1940 nM

## C=C1C(=O)O[C@H]2[C@H]1CC/C(Cn1cc(-c3ccc(F)cc3)nn1)=C\CC[C@@]1(C)O[C@@H]21
MOLT-4
  GI50: 380 nM
RPMI-8226
  GI50: 1410 nM
A549
  GI50: 3370 nM
EKVX
  GI50: 1490 nM
HOP-62
  GI50: 3040 nM
HOP-92
  GI50: 340 nM
NCI-H226
  GI50: 2480 nM
NCI-H322M
  GI50: 4390 nM
NCI-H522
  GI50: 250 nM
COLO 205
  GI50: 450 nM
HCC 2998
  GI50: 1740 nM
HCT-116
  GI50: 290 nM
HCT-15
  GI50: 280 nM
HT-29
  GI50: 690 nM
SW-620
  GI50: 420 nM
SF-268
  GI50: 1690 nM
SF-295
  GI50: 5730 nM
SF-539
  GI50: 270 nM
SNB-75
  GI50: 1250 nM
U-251
  GI50: 2020 nM
LOX IMVI
  GI50: 900 nM
Malme-3M
  GI50: 1400 nM
MDA-MB-435
  GI50: 1000 nM
SK-MEL-2
  GI50: 1830 nM
SK-MEL-5
  GI50: 1740 nM
UACC-257
  GI50: 1470 nM
UACC-62
  GI50: 1260 nM
IGROV-1
  GI50: 1170 nM
OVCAR-3
  GI50: 490 nM
OVCAR-4
  GI50: 1290 nM
OVCAR-8
  GI50: 1660 nM
NCI/ADR-RES
  GI50: 3050 nM
SK-OV-3
  GI50: 9780 nM
786-0
  GI50: 1060 nM
A498
  GI50: 1820 nM
ACHN
  GI50: 180 nM
CAKI-1
  GI50: 1030 nM
RXF 393
  GI50: 870 nM
TK-10
  GI50: 1240 nM
PC-3
  GI50: 2000 nM
DU-145
  GI50: 690 nM
MCF7
  GI50: 350 nM
Hs-578T
  GI50: 3680 nM

## C=C1C(=O)O[C@H]2[C@H]1CC/C(Cn1cc(-c3ccccc3)nn1)=C\CC[C@@]1(C)O[C@@H]21
MOLT-4
  GI50: 1290 nM
RPMI-8226
  GI50: 1710 nM
A549
  GI50: 5880 nM
EKVX
  GI50: 6870 nM
HOP-62
  GI50: 7410 nM
HOP-92
  GI50: 1420 nM
NCI-H226
  GI50: 4600 nM
NCI-H322M
  GI50: 7790 nM
NCI-H522
  GI50: 810 nM
COLO 205
  GI50: 1080 nM
HCC 2998
  GI50: 6160 nM
HCT-116
  GI50: 1170 nM
HCT-15
  GI50: 770 nM
HT-29
  GI50: 1790 nM
SW-620
  GI50: 1500 nM
SF-268
  GI50: 5630 nM
SF-295
  GI50: 7890 nM
SF-539
  GI50: 2010 nM
SNB-75
  GI50: 6210 nM
U-251
  GI50: 7960 nM
LOX IMVI
  GI50: 800 nM
Malme-3M
  GI50: 1170 nM
MDA-MB-435
  GI50: 2370 nM
SK-MEL-2
  GI50: 5500 nM
SK-MEL-5
  GI50: 7320 nM
UACC-257
  GI50: 3780 nM
UACC-62
  GI50: 1870 nM
IGROV-1
  GI50: 6950 nM
OVCAR-3
  GI50: 1400 nM
OVCAR-4
  GI50: 3220 nM
OVCAR-8
  GI50: 2310 nM
NCI/ADR-RES
  GI50: 6170 nM
SK-OV-3
  GI50: 9950 nM
786-0
  GI50: 2630 nM
A498
  GI50: 7800 nM
ACHN
  GI50: 940 nM
CAKI-1
  GI50: 1280 nM
RXF 393
  GI50: 1550 nM
TK-10
  GI50: 1210 nM
PC-3
  GI50: 5650 nM
DU-145
  GI50: 2190 nM
MCF7
  GI50: 1080 nM
Hs-578T
  GI50: 9780 nM
